Assay results gathered from unrelated publications.
Protocols differ between the studies behind these lines.
Target: Misshapen-like kinase 1 (MINK1, Homo sapiens, UniProt Q8N4C8)

SMILES	effect on	action	method	concentration	quantity	result
O=C(Nc1cnn(-c2csc(C(=O)NC3COC3)c2)c1)Nc1c(F)cccc1Cl	enzyme activity	inhibitor	–	5 µM	remaining activity	62.2%
COc1cc(-c2cc(-c3ccc(N4CCNCC4)cc3)cnc2N)cc(OC)c1OC	enzyme activity	inhibitor	–	0.1 µM	inhibition	74%
O=S(=O)(NC1CCC(c2cc(F)ccc2F)(S(=O)(=O)c2ccc(Cl)cc2)CC1)C(F)(F)F (stereo not drawn)	cell-free assay	–	competition with immobilised ligand	1 µM	remaining binding	100%
Cc1cnc(NC2CCOCC2)nc1-n1cnc(C(=O)NC(CN)c2cc(F)cc(Cl)c2)c1 (stereo not drawn)	enzyme activity	inhibitor	radiometric	1 µM	remaining activity	103%
Cc1ccc(C(=O)NCc2ccsc2)cc1C#Cc1cn(C(C)C)c2ncnc(N)c12	enzyme activity	inhibitor	–	1 µM	activity vs control	84%
Oc1cccc(-c2nc(N3CCOCC3)c3oc4ncccc4c3n2)c1	enzyme activity	inhibitor	–	10 µM	remaining activity	116%
Cc1ccc(Nc2nccc(N(C)c3ccc4c(C)n(C)nc4c3)n2)cc1S(N)(=O)=O	enzyme activity	inhibitor	–	10 µM	inhibition	80%
CO[C@@H](C)c1c(Nc2ccc([C@H](N(C)C(=O)C3CCS(=O)(=O)CC3)C(F)(F)F)cc2)cnc2cc(Cl)nn12	cell-free assay	–	competition with immobilised ligand	1 µM	remaining binding	100%
CCCOc1ccc(OC)c(F)c1C(=O)c1ccc(C(=O)N[C@@H]2CNC[C@H]2NC(=O)c2ccc3[nH]ncc3c2)cc1	enzyme activity	inhibitor	–	10 µM	remaining activity	96%
CNC(=O)c1ccc(Nc2ncc(C(F)(F)F)c(NCc3nccnc3N(C)S(C)(=O)=O)n2)cc1	cell-free assay	–	competition with immobilised ligand	0.1 µM	remaining binding	44%
O=C1Nc2ccc(Cl)cc2C1=Cc1cc(Cl)c(O)c(Cl)c1	cell-free assay	–	–	0.5 µM	remaining signal	22.4%
Cn1nc(C(=O)NCc2ccc(C(=O)O)cc2)cc1-c1ccc2[nH]ccc2c1	cell-free assay	–	competition with immobilised ligand	0.1 µM	remaining binding	95%
FC(F)(F)Oc1cccc(-c2cnc3ccc(-c4ccncc4)nn23)c1	enzyme activity	inhibitor	radiometric	1 µM	activity vs control	58%
CCCOc1ccc([C@@H]2[C@@H](C(=O)O)[C@H](c3ccc4c(c3)OCO4)CN2CC(=O)Nc2c(CC)cccc2CC)cc1	cell-free assay	–	competition with immobilised ligand	1 µM	remaining binding	78%
FC(F)c1nc2ccccc2n1-c1nc(N2CCOCC2)nc(N2CCOCC2)n1	enzyme activity	inhibitor	–	10 µM	remaining activity	102%
COc1cc(Nc2cnc(C#N)c(O[C@H](C)CN(C)C)n2)ncc1-c1cnn(C)c1	enzyme activity	inhibitor	radiometric	10 µM	remaining activity	67%
CCS(=O)(=O)c1cc2cc(C[C@@](O)(CC(C)(C)c3ccc(F)cc3C(N)=O)C(F)(F)F)[nH]c2cn1	cell-free assay	–	competition with immobilised ligand	1 µM	remaining binding	79%
CN(C)C1CCN(CC#Cc2nn(C3CCCC3)c3nc(NCc4ccccc4)ncc23)C1 (stereo not drawn)	enzyme activity	inhibitor	FRET	0.1 µM	inhibition	11%
CC(C)(C)c1nc2c(s1)c1nc(N)ncc1c1ccc(NS(=O)(=O)c3c(F)cccc3F)c(F)c12	enzyme activity	inhibitor	radiometric	1 µM	remaining activity	90%
COc1cc2c(Nc3ccc(Br)cc3F)ncnc2cc1OCC1CCN(C)CC1	cell-free assay	–	–	0.5 µM	remaining signal	81.5%
COc1ccc2c(c1)O[C@@H](c1ccc(OC)c(OC)c1)C[C@H]2NC(=O)C1(c2ccc3c(c2)OC(F)(F)O3)CC1	cell-free assay	–	competition with immobilised ligand	1 µM	remaining binding	77%
CNC(=O)c1cc(Oc2ccc(NC(=O)Nc3ccc(Cl)c(C(F)(F)F)c3)cc2)ccn1	enzyme activity	inhibitor	–	10 µM	inhibition	75%
CCCS(=O)(=O)Nc1ccc(F)c(C(=O)c2c[nH]c3ncc(-c4ccc(Cl)cc4)cc23)c1F	enzyme activity	inhibitor	–	1 µM	inhibition	< 20%
CCN(CC)c1ccc(C2=NNC(=O)CC2C)cc1[N+](=O)[O-] (stereo not drawn)	enzyme activity	inhibitor	–	10 µM	remaining activity	102%
Cc1cc(NC(=O)c2cccc3cc(-c4cccc5[nH]nc(N)c45)ccc23)ccc1F	enzyme activity	inhibitor	–	0.1 µM	activity vs control	110%
CCN(CC)CCNC(=O)c1c(C)[nH]c(/C=C2\C(=O)Nc3ccc(F)cc32)c1C	enzyme activity	inhibitor	–	0.3 µM	inhibition	48%
O=C(NCc1ncc(C(F)(F)F)cc1Cl)c1ccc2c(c1)C1(CCS(=O)(=O)CC1)[C@@H](C1CC1)N2S(=O)(=O)c1ccc(F)cc1	cell-free assay	–	competition with immobilised ligand	1 µM	remaining binding	85%
COc1cc2ncnc(Nc3ccc(Oc4ccccc4)cc3C)c2cc1OC	enzyme activity	inhibitor	–	1 µM	inhibition	7%
CS(=O)(=O)CCNCc1ccc(-c2ccc3ncnc(Nc4ccc(OCc5cccc(F)c5)c(Cl)c4)c3c2)o1	cell-free assay	–	–	0.5 µM	remaining signal	111%
Cc1ccc(C(=O)Nc2ccc(CN3CCN(C)CC3)c(C(F)(F)F)c2)cc1C#Cc1cnc2cccnn12	enzyme activity	inhibitor	–	23.5 nM	remaining activity	45%
